Experimental data reported in ChEMBL document CHEMBL1125061, “Antitumor agents. 111. New 4-hydroxylated and 4-halogenated anilino derivatives of 4'-demethylepipodophyllotoxin as potent inhibitors of human DNA topoisomerase II” (1990).

Assays:
[1] = target: T1, DNA topoisomerase II (Homo sapiens) (UniProt P11388+Q02880); assay: Inhibition of DNA topoisomerase II at 100 uM.; assay type: protein assay
Method in brief: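 Human DNA topoisomerase II inhibition, tested at 25, 50 and 100 μM. […] The ID₅₀ is set from the degree of inhibition across the three concentrations.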

[2] = In vitro cytotoxicity against KB cells after a 3-day incubation.; assay type: functional; details: Homo sapiens, 72 h, read-out: ID50 (the source's name)
Method in brief: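 KB cell culture, 3-day incubation with drug; read-out was cell number. ID50 taken as the concentration giving a 50% reduction in cell number.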

Homo sapiens = species on record: Homo sapiens; assay: Cellular protein-DNA complex formation at 10 uM.; assay type: functional; set-up: reference not given here
[3] = target: T1, DNA topoisomerase II (Homo sapiens); assay: Evaluated for inhibitory activity against DNA topoisomerase II; assay type: protein assay

| Structure (SMILES) | inhibition [1] [%] | IC50 [2] [nM] | Complex formation (Homo sapiens) [%] | ID50 [3] [nM] |
| --- | --- | --- | --- | --- |
| COc1cc([C@@H]2c3cc4c(cc3[C@@H](Nc3ccccc3O)[C@H]3COC(=O)[C@H]23)OCO4)cc(OC)c1OC | 25 | 4110 | 6 |  |
| COc1cc([C@@H]2c3cc4c(cc3[C@@H](Nc3cccc(O)c3)[C@H]3COC(=O)[C@H]23)OCO4)cc(OC)c1O | > 75 | 450 | 290 | 5000 |
| COc1cc([C@@H]2c3cc4c(cc3[C@@H](Nc3cccc(F)c3)[C@H]3COC(=O)[C@H]23)OCO4)cc(OC)c1O | 75 | 230 | 158 | 50000 |
| COc1cc([C@@H]2c3cc4c(cc3[C@@H](Nc3cc(F)cc(F)c3)[C@H]3COC(=O)[C@H]23)OCO4)cc(OC)c1O | 50 | 1080 | 115 | 50000 |
| COc1cc([C@@H]2c3cc4c(cc3[C@@H](Nc3cccc(Cl)c3)[C@H]3COC(=O)[C@H]23)OCO4)cc(OC)c1O | 50 | 2290 | 51 |  |
| COc1cc([C@@H]2c3cc4c(cc3[C@@H](Nc3cccc(O)c3)[C@H]3COC(=O)[C@H]23)OCO4)cc(OC)c1OC | 25 | 310 | 37 |  |
| COc1cc([C@@H]2c3cc4c(cc3[C@@H](Nc3cccc(Br)c3)[C@H]3COC(=O)[C@H]23)OCO4)cc(OC)c1O | 25 | 2360 | 62 |  |
| COc1cc([C@@H]2c3cc4c(cc3[C@@H](O[C@@H]3O[C@@H]5CO[C@@H](C)O[C@H]5[C@H](O)[C@H]3O)[C@H]3COC(=O)[C@H]23)OCO4)cc(OC)c1O [ETOPOSIDE] | 75 | 200 | 100 | 50000 |
| COc1cc([C@@H]2c3cc4c(cc3[C@@H](Nc3ccc(F)cc3)[C@H]3COC(=O)[C@H]23)OCO4)cc(OC)c1O | > 75 | 240 | 213 | 10000 |
| COc1cc([C@@H]2c3cc4c(cc3[C@@H](Nc3ccc(O)cc3)[C@H]3COC(=O)[C@H]23)OCO4)cc(OC)c1OC | 25 | 590 | 21 |  |
| COc1cc([C@@H]2c3cc4c(cc3[C@@H](Nc3ccc(O)cc3)[C@H]3COC(=O)[C@H]23)OCO4)cc(OC)c1O | 75 | 2260 | 211 | 25000 |
| COc1cc([C@@H]2c3cc4c(cc3[C@@H](Nc3ccc(Cl)cc3)[C@H]3COC(=O)[C@H]23)OCO4)cc(OC)c1O | 75 | 220 | 99 | 50000 |
| COc1cc([C@@H]2c3cc4c(cc3[C@@H](Nc3ccccc3Cl)[C@H]3COC(=O)[C@H]23)OCO4)cc(OC)c1O | 25 | 2340 | 32 |  |
| COc1cc([C@@H]2c3cc4c(cc3[C@@H](Nc3ccc(I)cc3)[C@H]3COC(=O)[C@H]23)OCO4)cc(OC)c1O | 25 | 340 | 64 |  |
| COc1cc([C@@H]2c3cc4c(cc3[C@@H](Nc3ccccc3O)[C@H]3COC(=O)[C@H]23)OCO4)cc(OC)c1O | > 75 | 4540 | 151 | 25000 |
| COc1cc([C@@H]2c3cc4c(cc3[C@@H](Nc3ccc(Br)cc3)[C@H]3COC(=O)[C@H]23)OCO4)cc(OC)c1O | 50 | 220 | 179 | 100000 |
| COc1cc([C@@H]2c3cc4c(cc3[C@@H](Nc3ccccc3F)[C@H]3COC(=O)[C@H]23)OCO4)cc(OC)c1O | 50 | 250 | 121 |  |
